Results reported in ChEMBL document CHEMBL5321201, “Investigation of morpholine isosters for the development of a potent, selective and metabolically stable mTOR kinase inhibitor” (Eur J Med Chem, 2023).
Each block holds one molecule with its values, some of them ahead of it.

Experiments:
[1] = Metabolic stability in CD-1 mouse hepatocytes assessed as parent compound remaining at 5 uM measured after 3 hrs by LC-MS analysis; type: ADME, cell-based, Hepatocyte; details: read-out: Stability
In short: (§1)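 Cryopreserved hepatocytes from the listed species, in suspension at 200,000 cells/well in Williams Medium E with 2 mM L-glutamine and 25 mM HEPES. Compound final 5 µM in 0.5% DMSO, sampled at 0, 15, 60, 90 and 180 min. ACN precipitation, LC-MS. Hepatocyte-free medium served as negative control and 7-ethoxycoumarin as reference; duplicates.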

[2] = target: T1, Serine/threonine-protein kinase mTOR (Homo sapiens, UniProt P42345); test: Binding affinity to DNA-tagged mTOR (unknown origin) assessed as dissociation constant by quantitative PCR analysis
In short: (§2)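 Competition binding: DNA-tagged kinases on immobilized ligand competed with an 11-point 3-fold dilution starting at 30 µM. Bound kinase quantified by qPCR of DNA tags. Kd fitted with the Hill equation (slope −1); duplicate experiments, mean reported.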

[3] = Metabolic stability in CD-1 mouse hepatocytes assessed as half life at 5 microM incubated upto 180 mins by LC/MS analysis; type: ADME, cell-based, Hepatocyte; in short: as §1
[4] = AUC (0 to 8 hrs) in Sprague-Dawley rat brain at 5 mg/kg, po administered as single dose and measured after 8 hrs by LC-MS analysis; type: ADME, organism-based; design: time 8 hrs, dose 5 mg/kg, route po; details: in vivo
In short: (§3)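 Male Sprague Dawley rats given a single oral dose of 5 mg/kg (5 mL/kg) in 20% Captisol, pH adjusted to 3. Three rats per time point (30 min, 2, 4, 8 h); heart-puncture blood into lithium-heparin, plasma separated, brain collected. Samples precipitated with acetonitrile containing diazepam internal standard, then LC-MS quantification.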

[5] = target: T2, Phosphatidylinositol 4,5-bisphosphate 3-kinase catalytic subunit alpha isoform (Homo sapiens, UniProt P42336); test: Displacement of Alexa fluor 647-labeled kinase tracer 314 from recombinant N-terminal (His)6-tagged p110alpha (unknown origin) assessed as inhibition constant by TR-FRET based Lanthascreen kinase activity assay
T2 sequence (P42336 whole entry, canonical isoform): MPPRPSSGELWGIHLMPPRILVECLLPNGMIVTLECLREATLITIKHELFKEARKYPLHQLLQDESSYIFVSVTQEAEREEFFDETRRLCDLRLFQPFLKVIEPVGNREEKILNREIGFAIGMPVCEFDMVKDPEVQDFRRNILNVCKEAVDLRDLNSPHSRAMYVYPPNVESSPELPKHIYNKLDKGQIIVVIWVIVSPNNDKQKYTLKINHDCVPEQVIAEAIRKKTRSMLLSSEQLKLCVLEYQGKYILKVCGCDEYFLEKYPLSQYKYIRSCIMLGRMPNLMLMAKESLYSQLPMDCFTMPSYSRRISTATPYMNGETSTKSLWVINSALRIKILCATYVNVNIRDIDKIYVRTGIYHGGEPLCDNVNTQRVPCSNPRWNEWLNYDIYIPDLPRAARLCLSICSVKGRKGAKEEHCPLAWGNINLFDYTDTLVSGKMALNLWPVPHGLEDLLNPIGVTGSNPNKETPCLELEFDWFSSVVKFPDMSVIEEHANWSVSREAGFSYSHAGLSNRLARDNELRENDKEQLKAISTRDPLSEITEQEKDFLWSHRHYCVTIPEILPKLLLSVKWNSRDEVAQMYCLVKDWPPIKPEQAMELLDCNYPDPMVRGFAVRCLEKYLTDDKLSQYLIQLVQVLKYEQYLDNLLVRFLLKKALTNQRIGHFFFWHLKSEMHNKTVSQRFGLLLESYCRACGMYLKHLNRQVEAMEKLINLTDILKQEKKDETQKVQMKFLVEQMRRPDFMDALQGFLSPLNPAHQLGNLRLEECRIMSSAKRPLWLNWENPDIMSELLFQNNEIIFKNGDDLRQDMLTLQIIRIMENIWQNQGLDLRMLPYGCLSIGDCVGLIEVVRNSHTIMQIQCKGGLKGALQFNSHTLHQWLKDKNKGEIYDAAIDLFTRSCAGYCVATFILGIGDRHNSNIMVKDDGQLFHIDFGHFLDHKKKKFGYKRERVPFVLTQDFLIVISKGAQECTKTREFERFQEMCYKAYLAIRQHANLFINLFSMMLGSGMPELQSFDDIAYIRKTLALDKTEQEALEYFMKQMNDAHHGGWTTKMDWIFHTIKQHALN

[6] = AUC (0 to 8 hrs) in Sprague-Dawley rat plasma at 5 mg/kg, po administered as single dose and measured after 8 hrs by LC-MS analysis; type: ADME, organism-based; design: dose 5 mg/kg, time 8 hrs, route po; in short: as §3
[7] = Toxicity in Sprague-Dawley rat assessed as increase in glucose concentration at 5 mg/kg, po measured upto 8 hrs by glucose colorimetric assay; type: organism-based; details: in vivo
In short: (§4)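 Male SD rats dosed orally at 5 mg/kg in 20% Captisol, with vehicle controls. Plasma was taken by heart puncture at 30 min, 2, 4 and 8 h, three rats per point. Insulin was measured by rat/mouse insulin ELISA and glucose by colorimetric assay.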

[8] = Metabolic stability in Beagle dog hepatocytes assessed as parent compound remaining at 5 uM measured after 3 hrs by LC-MS analysis; type: ADME, cell-based, Canis lupus familiaris, Hepatocyte; details: read-out: Stability; in short: as §1
[9] = Metabolic stability in Beagle dog hepatocytes assessed as half life at 5 microM incubated upto 180 mins by LC/MS analysis; type: ADME, cell-based, Canis lupus familiaris, Hepatocyte; in short: as §1
[10] = cells; details: Homo sapiens, SK-OV-3, 1 h
[11] = target: T2, Phosphatidylinositol 4,5-bisphosphate 3-kinase catalytic subunit alpha isoform; test: Binding affinity to DNA-tagged P13kalpha (unknown origin) assessed as dissociation constant by quantitative PCR analysis; in short: as §2
[12] = Toxicity in Sprague-Dawley rat assessed as increase in insulin concentration at 5 mg/kg, po measured upto 8 hrs by ELISA; type: organism-based; details: in vivo; in short: as §4
[13] = cells; details: Homo sapiens, SK-OV-3, 1 h; remark: listed apart in the source
[14] = cells; details: Homo sapiens, SSK41, 72 h
[15] = cells; details: Homo sapiens, Karpas-1718, 72 h
[16] = Metabolic stability in human hepatocytes assessed as parent compound remaining at 5 uM measured after 3 hrs by LC-MS analysis; type: ADME, cell-based, Hepatocyte; details: read-out: Stability; in short: as §1
[17] = target: T3, CYP1A1 (Homo sapiens, UniProt P04798); test: Stability of compound assessed as recombinant human CYP1A1-mediated drug metabolism by measuring compound remaining at 1 uM incubated for 60 mins by LC-MS analysis; type: ADME; details: read-out: Stability
T3 sequence (P04798 whole entry): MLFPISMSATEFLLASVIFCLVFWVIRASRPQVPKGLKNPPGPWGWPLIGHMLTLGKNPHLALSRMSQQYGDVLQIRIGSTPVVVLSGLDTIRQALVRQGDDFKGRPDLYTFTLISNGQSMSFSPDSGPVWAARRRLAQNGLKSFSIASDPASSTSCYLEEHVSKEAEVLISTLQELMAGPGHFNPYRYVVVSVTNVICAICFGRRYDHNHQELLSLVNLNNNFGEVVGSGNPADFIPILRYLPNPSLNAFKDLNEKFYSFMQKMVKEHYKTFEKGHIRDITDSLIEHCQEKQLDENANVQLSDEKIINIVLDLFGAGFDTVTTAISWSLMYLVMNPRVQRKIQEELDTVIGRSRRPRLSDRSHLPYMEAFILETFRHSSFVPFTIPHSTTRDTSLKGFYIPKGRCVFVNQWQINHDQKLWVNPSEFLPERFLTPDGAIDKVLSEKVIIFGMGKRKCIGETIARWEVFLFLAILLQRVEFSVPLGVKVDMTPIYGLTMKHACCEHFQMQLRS
In short: (§5)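 Recombinant human CYP1A1 or CYP1A2 Supersomes at 25 pmol/mL, with compound at 1 µM (0.25% DMSO) and an NADP+-regenerating cofactor mix, at 37 °C. Reactions stopped with ACN plus internal standard at 0 and 60 min. Controls: melatonin for CYP1A1 and phenacetin for CYP1A2, plus no-cofactor negatives. Duplicates.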

[18] = Metabolic stability in Beagle dog hepatocytes assessed as intrinsic clearance measured per million cells at 5 microM incubated upto 180 mins by LC/MS analysis; type: ADME, cell-based, Canis lupus familiaris, Hepatocyte; details: read-out: CLH; in short: as §1
[19] = target: Phosphatidylinositol 4,5-bisphosphate 3-kinase catalytic subunit beta isoform (Homo sapiens, UniProt P42338); test: Binding affinity to DNA-tagged P13kbeta (unknown origin) assessed as dissociation constant by quantitative PCR analysis; in short: as §2
Sequence of Phosphatidylinositol 4,5-bisphosphate 3-kinase catalytic subunit beta isoform (P42338 whole entry, canonical isoform): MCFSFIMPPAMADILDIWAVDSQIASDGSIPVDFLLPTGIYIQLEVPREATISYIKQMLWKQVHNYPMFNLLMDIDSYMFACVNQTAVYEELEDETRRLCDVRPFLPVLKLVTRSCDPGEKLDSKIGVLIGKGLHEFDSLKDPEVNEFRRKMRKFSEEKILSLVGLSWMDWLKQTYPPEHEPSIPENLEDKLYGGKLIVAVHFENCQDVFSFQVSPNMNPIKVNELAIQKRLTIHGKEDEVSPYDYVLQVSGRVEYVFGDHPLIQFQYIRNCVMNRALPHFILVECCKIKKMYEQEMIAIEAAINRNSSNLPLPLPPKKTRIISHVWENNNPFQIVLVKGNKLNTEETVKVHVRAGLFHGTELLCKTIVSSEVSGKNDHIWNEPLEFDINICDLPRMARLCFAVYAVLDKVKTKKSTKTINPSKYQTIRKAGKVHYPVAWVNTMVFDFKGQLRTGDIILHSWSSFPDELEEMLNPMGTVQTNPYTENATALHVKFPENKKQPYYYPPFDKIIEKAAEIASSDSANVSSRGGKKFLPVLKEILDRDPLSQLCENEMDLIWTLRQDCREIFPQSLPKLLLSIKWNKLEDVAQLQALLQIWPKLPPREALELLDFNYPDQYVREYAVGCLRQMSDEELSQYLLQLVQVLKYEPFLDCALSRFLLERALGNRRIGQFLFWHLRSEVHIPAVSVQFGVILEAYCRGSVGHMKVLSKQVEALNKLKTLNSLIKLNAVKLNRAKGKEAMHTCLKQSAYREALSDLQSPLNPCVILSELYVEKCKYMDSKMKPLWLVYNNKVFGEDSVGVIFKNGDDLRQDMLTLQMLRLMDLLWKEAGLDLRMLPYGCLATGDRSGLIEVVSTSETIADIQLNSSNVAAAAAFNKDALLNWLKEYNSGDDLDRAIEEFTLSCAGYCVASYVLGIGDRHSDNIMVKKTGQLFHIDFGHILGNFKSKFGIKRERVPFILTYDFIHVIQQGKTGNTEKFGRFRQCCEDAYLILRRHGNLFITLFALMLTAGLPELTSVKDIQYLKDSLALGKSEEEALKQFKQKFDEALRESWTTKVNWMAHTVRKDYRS

[20] = target: T4, CYP1A2 (Homo sapiens, UniProt P05177); test: Stability of compound assessed as recombinant human CYP1A2-mediated drug metabolism by measuring compound remaining at 1 uM incubated for 60 mins by LC-MS analysis; type: ADME; details: read-out: Stability; in short: as §5
T4 sequence (P05177 whole entry): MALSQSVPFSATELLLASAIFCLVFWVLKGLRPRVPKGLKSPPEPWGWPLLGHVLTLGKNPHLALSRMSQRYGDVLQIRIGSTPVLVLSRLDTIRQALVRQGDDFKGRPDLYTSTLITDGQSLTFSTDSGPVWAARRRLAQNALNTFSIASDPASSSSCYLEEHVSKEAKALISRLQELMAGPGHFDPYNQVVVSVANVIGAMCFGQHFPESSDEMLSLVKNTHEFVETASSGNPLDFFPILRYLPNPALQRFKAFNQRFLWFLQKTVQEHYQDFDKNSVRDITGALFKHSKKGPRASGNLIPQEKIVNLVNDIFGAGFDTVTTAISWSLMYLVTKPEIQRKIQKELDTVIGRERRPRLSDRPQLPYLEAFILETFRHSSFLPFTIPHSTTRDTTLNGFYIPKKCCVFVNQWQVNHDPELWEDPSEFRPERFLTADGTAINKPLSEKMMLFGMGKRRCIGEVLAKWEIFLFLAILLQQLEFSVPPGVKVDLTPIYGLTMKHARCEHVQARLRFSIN

[21] = target: Phosphatidylinositol 3-kinase catalytic subunit type 3 (Homo sapiens, UniProt Q8NEB9); test: Binding affinity to DNA-tagged VPS34 (unknown origin) assessed as dissociation constant by quantitative PCR analysis; in short: as §2
Sequence of Phosphatidylinositol 3-kinase catalytic subunit type 3 (Q8NEB9 whole entry): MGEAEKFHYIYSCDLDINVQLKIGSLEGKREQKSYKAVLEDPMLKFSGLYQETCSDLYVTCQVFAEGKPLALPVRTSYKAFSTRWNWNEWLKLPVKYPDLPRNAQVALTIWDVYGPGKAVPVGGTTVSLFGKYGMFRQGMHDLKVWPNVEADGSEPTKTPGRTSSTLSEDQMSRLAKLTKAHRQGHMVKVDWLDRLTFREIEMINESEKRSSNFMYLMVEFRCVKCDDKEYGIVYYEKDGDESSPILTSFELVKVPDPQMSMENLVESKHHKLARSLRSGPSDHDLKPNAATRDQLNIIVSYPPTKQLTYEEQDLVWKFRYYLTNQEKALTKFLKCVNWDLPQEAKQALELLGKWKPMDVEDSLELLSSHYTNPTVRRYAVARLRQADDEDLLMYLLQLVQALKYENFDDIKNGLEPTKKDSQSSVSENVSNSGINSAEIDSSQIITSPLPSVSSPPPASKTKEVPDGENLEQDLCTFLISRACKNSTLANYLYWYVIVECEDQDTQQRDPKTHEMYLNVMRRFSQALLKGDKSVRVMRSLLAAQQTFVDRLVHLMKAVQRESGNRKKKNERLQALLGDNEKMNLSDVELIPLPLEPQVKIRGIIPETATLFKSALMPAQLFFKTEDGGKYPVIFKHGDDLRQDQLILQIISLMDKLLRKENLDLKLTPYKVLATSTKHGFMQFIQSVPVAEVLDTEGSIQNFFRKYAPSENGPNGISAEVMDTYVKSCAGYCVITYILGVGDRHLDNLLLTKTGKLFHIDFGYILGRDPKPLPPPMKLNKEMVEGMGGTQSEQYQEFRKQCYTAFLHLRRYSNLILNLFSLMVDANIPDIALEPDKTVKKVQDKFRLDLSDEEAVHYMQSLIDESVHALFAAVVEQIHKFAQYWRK

[22] = target: Phosphatidylinositol 4-kinase beta (Homo sapiens, UniProt Q9UBF8); test: Binding affinity to DNA-tagged P14kbeta (unknown origin) assessed as dissociation constant by quantitative PCR analysis; in short: as §2
Sequence of Phosphatidylinositol 4-kinase beta (Q9UBF8 whole entry, canonical isoform): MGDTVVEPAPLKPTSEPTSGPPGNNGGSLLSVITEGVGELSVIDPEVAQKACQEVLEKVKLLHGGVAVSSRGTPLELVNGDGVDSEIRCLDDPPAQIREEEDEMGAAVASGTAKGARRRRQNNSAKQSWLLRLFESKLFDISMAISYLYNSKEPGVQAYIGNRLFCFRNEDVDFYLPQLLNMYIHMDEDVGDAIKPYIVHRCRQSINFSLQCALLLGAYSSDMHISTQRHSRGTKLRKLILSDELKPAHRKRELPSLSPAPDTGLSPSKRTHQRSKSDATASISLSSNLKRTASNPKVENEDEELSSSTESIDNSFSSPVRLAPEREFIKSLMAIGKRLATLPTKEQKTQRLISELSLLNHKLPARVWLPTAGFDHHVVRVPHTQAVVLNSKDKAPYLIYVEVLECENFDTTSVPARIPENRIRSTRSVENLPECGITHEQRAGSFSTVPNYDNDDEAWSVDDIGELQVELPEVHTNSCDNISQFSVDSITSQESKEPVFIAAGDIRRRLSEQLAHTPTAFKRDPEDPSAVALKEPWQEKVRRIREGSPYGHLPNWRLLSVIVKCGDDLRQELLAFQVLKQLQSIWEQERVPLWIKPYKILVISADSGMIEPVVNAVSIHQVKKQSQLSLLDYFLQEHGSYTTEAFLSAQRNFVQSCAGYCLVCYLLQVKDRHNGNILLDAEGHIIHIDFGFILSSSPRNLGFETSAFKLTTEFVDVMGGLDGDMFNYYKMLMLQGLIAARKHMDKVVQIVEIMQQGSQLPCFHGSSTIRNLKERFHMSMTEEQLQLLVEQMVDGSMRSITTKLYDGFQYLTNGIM

[23] = target: T5, Phosphatidylinositol 4,5-bisphosphate 3-kinase catalytic subunit delta isoform (Homo sapiens, UniProt O00329); test: Binding affinity to DNA-tagged P13kdelta (unknown origin) assessed as dissociation constant by quantitative PCR analysis; in short: as §2
T5 sequence (O00329 whole entry): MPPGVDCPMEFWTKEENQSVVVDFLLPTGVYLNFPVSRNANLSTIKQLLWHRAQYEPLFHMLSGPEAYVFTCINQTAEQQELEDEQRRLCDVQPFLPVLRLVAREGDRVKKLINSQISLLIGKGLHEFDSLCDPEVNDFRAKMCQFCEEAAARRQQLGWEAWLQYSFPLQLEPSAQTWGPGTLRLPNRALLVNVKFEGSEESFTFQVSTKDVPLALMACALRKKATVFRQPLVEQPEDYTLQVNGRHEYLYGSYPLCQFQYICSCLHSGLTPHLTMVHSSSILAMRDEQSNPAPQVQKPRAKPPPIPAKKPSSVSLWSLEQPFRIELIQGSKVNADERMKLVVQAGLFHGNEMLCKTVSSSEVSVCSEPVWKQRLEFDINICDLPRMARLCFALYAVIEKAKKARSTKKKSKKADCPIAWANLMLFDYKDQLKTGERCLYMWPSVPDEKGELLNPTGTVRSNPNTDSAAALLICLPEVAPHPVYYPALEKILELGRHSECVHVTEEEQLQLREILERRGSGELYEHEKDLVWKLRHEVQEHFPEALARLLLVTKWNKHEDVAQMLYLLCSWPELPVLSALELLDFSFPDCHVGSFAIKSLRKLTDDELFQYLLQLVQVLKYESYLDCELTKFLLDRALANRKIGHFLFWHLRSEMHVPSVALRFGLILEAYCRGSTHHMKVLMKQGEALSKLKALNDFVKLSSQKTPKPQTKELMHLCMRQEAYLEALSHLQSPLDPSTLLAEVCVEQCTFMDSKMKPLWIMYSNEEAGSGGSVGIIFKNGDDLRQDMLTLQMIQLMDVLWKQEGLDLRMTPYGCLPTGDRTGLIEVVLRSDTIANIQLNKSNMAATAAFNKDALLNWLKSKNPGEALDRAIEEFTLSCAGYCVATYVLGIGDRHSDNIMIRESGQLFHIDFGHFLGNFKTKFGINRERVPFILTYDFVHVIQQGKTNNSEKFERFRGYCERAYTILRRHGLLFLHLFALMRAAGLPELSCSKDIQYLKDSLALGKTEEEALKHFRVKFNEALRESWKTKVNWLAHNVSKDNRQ

[24] = system: VL51; test: cells; details: Homo sapiens, VL51, 72 h
[25] = target: T1, Serine/threonine-protein kinase mTOR; test: Displacement of Alexa fluor 647-labeled kinase tracer 314 from N-terminal GST-fused truncated recombinant human mTOR (1360 to 2549 residues) assessed as inhibition constant by TR-FRET based Lanthascreen kinase activity assay
[26] = Metabolic stability in Sprague-Dawley rat hepatocytes assessed as intrinsic clearance measured per million cells at 5 microM incubated upto 180 mins by LC/MS analysis; type: ADME, cell-based, Hepatocyte; details: read-out: CLH; in short: as §1
[27] = Metabolic stability in Sprague-Dawley rat hepatocytes assessed as half life at 5 microM incubated upto 180 mins by LC/MS analysis; type: ADME, cell-based, Hepatocyte; in short: as §1
[28] = target: Phosphatidylinositol 4,5-bisphosphate 3-kinase catalytic subunit gamma isoform (Homo sapiens, UniProt P48736); test: Binding affinity to DNA-tagged P13kgamma (unknown origin) assessed as dissociation constant by quantitative PCR analysis; in short: as §2
Sequence of Phosphatidylinositol 4,5-bisphosphate 3-kinase catalytic subunit gamma isoform (P48736 whole entry, canonical isoform): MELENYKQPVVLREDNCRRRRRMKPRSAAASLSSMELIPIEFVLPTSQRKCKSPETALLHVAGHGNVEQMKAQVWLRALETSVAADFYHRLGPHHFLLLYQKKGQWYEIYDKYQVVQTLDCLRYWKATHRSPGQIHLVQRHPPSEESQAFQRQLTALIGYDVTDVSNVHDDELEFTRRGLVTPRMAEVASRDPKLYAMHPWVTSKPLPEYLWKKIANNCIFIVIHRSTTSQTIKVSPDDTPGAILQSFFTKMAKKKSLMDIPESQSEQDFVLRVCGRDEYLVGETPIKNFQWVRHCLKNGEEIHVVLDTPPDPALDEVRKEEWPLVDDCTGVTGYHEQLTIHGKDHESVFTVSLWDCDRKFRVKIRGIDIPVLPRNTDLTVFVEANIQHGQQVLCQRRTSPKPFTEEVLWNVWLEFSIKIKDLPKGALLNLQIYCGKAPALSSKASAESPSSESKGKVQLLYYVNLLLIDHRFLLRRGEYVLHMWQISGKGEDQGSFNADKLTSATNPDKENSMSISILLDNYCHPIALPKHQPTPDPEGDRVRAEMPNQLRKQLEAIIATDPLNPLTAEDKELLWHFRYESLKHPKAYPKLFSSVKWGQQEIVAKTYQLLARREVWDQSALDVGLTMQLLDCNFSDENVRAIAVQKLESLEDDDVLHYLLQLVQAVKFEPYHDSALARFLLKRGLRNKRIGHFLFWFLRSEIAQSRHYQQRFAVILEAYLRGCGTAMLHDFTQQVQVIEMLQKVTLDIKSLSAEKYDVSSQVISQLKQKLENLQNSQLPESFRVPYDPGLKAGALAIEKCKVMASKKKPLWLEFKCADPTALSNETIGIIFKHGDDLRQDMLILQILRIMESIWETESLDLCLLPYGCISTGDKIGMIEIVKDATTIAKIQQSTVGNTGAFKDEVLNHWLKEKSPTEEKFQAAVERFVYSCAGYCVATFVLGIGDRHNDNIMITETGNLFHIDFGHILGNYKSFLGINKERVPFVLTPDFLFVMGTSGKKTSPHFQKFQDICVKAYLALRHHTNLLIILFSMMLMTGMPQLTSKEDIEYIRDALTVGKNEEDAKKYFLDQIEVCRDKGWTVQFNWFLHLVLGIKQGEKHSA

[29] = Metabolic stability in CD-1 mouse hepatocytes assessed as intrinsic clearance measured per million cells at 5 microM incubated upto 180 mins by LC/MS analysis; type: ADME, cell-based, Hepatocyte; details: read-out: CLH; in short: as §1
[30] = Metabolic stability in Sprague-Dawley rat hepatocytes assessed as parent compound remaining at 5 uM measured after 3 hrs by LC-MS analysis; type: ADME, cell-based, Hepatocyte; details: read-out: Stability; in short: as §1
[31] = Metabolic stability in human hepatocytes assessed as half life at 5 microM incubated upto 180 mins by LC/MS analysis; type: ADME, cell-based, Hepatocyte; in short: as §1
[32] = Metabolic stability in human hepatocytes assessed as intrinsic clearance measured per million cells at 5 microM incubated upto 180 mins by LC/MS analysis; type: ADME, cell-based, Hepatocyte; details: read-out: CLH; in short: as §1

- remaining at 3 h, 5 µM [1]: 74.5%
- Kd [2]: 5 nM
- half-life at 5 µM [3]: > 3 h
- AUC [4]: 2659 ng·h/g
- Ki [5]: 1140 nM
- AUC(0-t) at 8 h [6]: 3760 ng·h/mL
- remaining at 3 h, 5 µM [8]: 92.9%
- half-life at 5 µM [9]: > 3 h
- IC50 [10]: 85 nM
- Kd [11]: 420 nM
- IC50 [13]: 171 nM
- IC50 [14]: 369 nM
- IC50 [15]: 118 nM
- remaining at 3 h, 5 µM [16]: 59.9%
- remaining at 1 h, 1 µM [17]: 53.3%
- hepatocyte CLint at 5 µM [18]: 0.42 µL/min/1e6 cells
- Kd [19]: 6450 nM
- remaining at 1 h, 1 µM [20]: 84.2%
- Kd [21]: 6100 nM
- Kd [22]: > 30000 nM
- Kd [23]: 15500 nM
- IC50 [24]: 311 nM
- Ki [25]: 22 nM
- hepatocyte CLint at 5 µM [26]: 2.99 µL/min/1e6 cells
- half-life at 5 µM [27]: > 3 h
- Kd [28]: 5600 nM
- hepatocyte CLint at 5 µM [29]: 2.11 µL/min/1e6 cells
- remaining at 3 h, 5 µM [30]: 62.4%
- half-life at 5 µM [31]: > 3 h
- hepatocyte CLint at 5 µM [32]: 3.56 µL/min/1e6 cells
SMILES: Nc1cc(C(F)F)c(-c2nc(C3CCOCC3)nc(N3C4CCC3COC4)n2)cn1
- Activity [7]: Non-Toxic
- Activity [12]: Non-Toxic

- Ki [5]: 125 nM
- IC50 [10]: 94 nM
- IC50 [13]: 199 nM
- IC50 [14]: 195 nM
- IC50 [15]: 354 nM
- IC50 [24]: 150 nM
- Ki [25]: 16 nM
SMILES: Nc1cc(C(F)F)c(-c2nc(C3=CCOCC3)nc(N3C4CCC3COC4)n2)cn1
